Assay results reported in ChEMBL document CHEMBL2010745, “Optimization of the First Selective Steroid-11β-hydroxylase (CYP11B1) Inhibitors for the Treatment of Cortisol Dependent Diseases” (ACS Med Chem Lett, 2011).

Key:
Homo sapiens = organism: Homo sapiens; experiment: Selectivity ratio of IC50 for human CYP11B2 to IC50 for human CYP11B1
CYP17 = target: T1, CYP17 (Homo sapiens, UniProt P05093); experiment: Inhibition of human recombinant CYP17 expressed in Escherichia coli using progesterone as substrate at 2 uM; conditions: probe progesterone
T1 sequence (P05093 whole entry): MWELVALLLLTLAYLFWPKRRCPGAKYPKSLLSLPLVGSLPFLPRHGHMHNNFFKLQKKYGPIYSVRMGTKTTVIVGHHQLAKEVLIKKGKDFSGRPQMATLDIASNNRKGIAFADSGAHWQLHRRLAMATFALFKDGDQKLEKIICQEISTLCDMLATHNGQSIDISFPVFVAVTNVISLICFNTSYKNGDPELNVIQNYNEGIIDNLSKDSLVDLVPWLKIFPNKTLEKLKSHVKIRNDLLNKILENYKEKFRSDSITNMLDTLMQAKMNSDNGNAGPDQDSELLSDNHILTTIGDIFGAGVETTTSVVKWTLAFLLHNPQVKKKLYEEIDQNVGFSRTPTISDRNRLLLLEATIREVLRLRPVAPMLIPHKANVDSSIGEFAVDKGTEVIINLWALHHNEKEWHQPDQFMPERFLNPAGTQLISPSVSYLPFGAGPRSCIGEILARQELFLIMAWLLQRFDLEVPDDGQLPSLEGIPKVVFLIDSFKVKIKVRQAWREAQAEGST
Outline: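 Recombinantly expressed human CYP17 with progesterone as substrate. Inhibition is reported as percent at an inhibitor concentration of 2.0 μM.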

CYP19 (aromatase) = target: T2, CYP19 (aromatase) (Homo sapiens, UniProt P11511); experiment: Inhibition of CYP19 in human placental microsomes using [1beta-3H]androstenedione as substrate at 0.5 uM; conditions: probe [1beta-3H]androstenedione
T2 sequence (P11511 whole entry): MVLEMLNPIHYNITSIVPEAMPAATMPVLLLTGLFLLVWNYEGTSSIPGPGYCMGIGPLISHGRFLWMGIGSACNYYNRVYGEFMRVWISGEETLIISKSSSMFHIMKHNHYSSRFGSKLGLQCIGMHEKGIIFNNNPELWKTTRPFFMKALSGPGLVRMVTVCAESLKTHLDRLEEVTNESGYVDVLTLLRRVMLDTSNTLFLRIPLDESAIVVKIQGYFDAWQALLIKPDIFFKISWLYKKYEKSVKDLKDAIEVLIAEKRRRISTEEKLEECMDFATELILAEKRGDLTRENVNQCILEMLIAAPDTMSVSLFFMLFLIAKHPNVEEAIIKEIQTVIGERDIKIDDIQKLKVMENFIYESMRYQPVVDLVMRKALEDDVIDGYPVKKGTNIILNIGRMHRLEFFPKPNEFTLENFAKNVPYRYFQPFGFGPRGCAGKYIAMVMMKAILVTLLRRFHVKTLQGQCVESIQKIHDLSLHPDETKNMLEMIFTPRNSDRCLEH

[1] = target: T3, Cytochrome P450 11B2, mitochondrial (Homo sapiens, UniProt P19099); experiment: Inhibition of human CYP11B2 expressed in hamster V79 MZ cells using [3H] 11 deoxycorticosterone as substrate by HPLC radioflow detector; type: cell-based
T3 sequence (P19099 whole entry): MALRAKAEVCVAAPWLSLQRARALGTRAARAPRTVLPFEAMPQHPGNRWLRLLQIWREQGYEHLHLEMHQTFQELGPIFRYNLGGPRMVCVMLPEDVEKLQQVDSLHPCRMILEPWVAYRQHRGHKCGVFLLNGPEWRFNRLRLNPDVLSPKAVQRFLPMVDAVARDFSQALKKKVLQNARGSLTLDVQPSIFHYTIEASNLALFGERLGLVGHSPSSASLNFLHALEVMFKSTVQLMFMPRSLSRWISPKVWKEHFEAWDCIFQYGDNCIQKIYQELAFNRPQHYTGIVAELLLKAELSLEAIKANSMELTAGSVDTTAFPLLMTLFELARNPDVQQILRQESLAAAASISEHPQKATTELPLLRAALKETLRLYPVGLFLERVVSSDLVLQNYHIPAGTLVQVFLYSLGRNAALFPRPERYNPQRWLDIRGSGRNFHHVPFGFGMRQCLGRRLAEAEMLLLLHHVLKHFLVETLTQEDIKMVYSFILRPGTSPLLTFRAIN

[2] = target: T3, Cytochrome P450 11B2, mitochondrial; experiment: Inhibition of human CYP11B2 expressed in hamster V79 MZ cells using [3H] 11 deoxycorticosterone as substrate at 500 nM by HPLC radioflow detector; type: cell-based; conditions: v79, 0.5 µM
[3] = target: T4, Cytochrome P450 11B1, mitochondrial (Homo sapiens, UniProt P15538); experiment: Inhibition of human CYP11B1 expressed in hamster V79 MZ cells using [3H] 11 deoxycorticosterone as substrate by HPLC radioflow detector; type: cell-based
T4 sequence (P15538 whole entry): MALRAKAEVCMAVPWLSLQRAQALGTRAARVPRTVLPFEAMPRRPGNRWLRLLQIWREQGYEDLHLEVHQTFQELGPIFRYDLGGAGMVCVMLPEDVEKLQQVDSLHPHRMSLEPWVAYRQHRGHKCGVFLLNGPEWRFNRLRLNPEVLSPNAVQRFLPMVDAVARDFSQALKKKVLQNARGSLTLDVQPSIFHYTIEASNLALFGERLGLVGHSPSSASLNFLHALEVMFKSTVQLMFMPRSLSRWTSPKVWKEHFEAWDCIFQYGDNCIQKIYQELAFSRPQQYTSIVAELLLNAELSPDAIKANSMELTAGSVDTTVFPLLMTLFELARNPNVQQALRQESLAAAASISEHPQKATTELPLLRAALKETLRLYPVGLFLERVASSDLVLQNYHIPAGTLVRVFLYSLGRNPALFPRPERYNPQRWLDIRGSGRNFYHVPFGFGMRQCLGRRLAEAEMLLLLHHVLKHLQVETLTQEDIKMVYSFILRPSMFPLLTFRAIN

Row | SMILES | Ratio IC50 (Homo sapiens) | inhibition at 2 µM (CYP17) [%] | inhibition at 0.5 µM (CYP19 (aromatase)) [%] | IC50 [1] [µM] | inhibition (INH) [2] | IC50 [3] [µM]
1 | Nc1ccc(-c2ccc(Cn3ccnc3)cn2)cc1 | 5 | < 10 | < 10 |  |  | 
2 | Fc1ccc(-c2ccc(Cn3ccnc3)cn2)cc1F | 5 | < 10 | < 10 |  |  | 
3 | COc1ccc(-c2ccc(Cn3ccnc3)cn2)cc1 |  | < 10 | < 10 | > 1 |  | 
4 | Cc1ccc(-c2ccc(Cn3ccnc3)cn2)cc1N |  | < 10 | < 10 | > 1 |  | 
5 | N#Cc1ncccc1Cn1ccnc1 |  |  |  | > 1 |  | 
6 | c1ccc2oc(-c3ccc(Cn4ccnc4)cn3)cc2c1 |  |  |  | > 1 |  | 
7 | c1cn(Cc2ccc(-c3cncnc3)nc2)cn1 |  |  |  |  | Not Active | 
8 | Nc1cccc(-c2ccc(Cn3ccnc3)cn2)c1 | 31 | < 10 | < 10 |  |  | 
9 | c1cncc(Cn2ccnc2)c1 |  |  |  | > 1 |  | 
10 | c1cn(Cc2ccc(-c3ccsc3)nc2)cn1 | 26 | < 10 | < 10 |  |  | 
11 | c1ccc(-c2cc(Cn3ccnc3)cnc2-c2ccccc2)cc1 | 2.4 | < 10 | < 10 |  |  | 
12 | COc1ccc(-c2ccc(Cn3ccnc3)cn2)cn1 |  |  |  | > 1 |  | > 1
13 | c1ccc(N(c2ccccc2)c2ccc(-c3ccc(Cn4ccnc4)cn3)cc2)cc1 |  | < 10 | < 10 |  | Not Active | 
14 | c1cc(Cn2ccnc2)ccn1 |  |  |  | > 1 |  | 
15 | c1ccc2c(-c3ccc(Cn4ccnc4)cn3)cccc2c1 | 49 | < 10 | < 10 |  |  | 
16 | Clc1ncc(Cn2ccnc2)cc1-c1cccs1 | 6 | < 10 | < 10 | 0.416 |  | 0.073
17 | Brc1ccc(Cn2ccnc2)cn1 |  |  |  | > 1 |  | 
18 | Fc1ccc(-c2ccc(Cn3ccnc3)cn2)cc1 | 10 | < 10 | < 10 |  |  | 
19 | c1cn(Cc2ccc(-c3ccoc3)nc2)cn1 | 37 | < 10 | < 10 |  |  | 
20 | c1ccc2cc(-c3ccc(Cn4ccnc4)cn3)ccc2c1 | 3.2 |  |  |  |  | 
21 | O=Cc1ccc(-c2ccc(Cn3ccnc3)cn2)cc1 |  | < 10 | < 10 | > 1 |  | 
22 | c1coc(-c2ccc(Cn3ccnc3)cn2)c1 | 31 | < 10 | < 10 |  |  | 

Row | SMILES | Ratio IC50 (Homo sapiens) | inhibition at 2 µM (CYP17) [%] | inhibition at 0.5 µM (CYP19 (aromatase)) [%] | IC50 [1] [µM] | inhibition (INH) [2] | IC50 [3] [µM]
23 | Clc1ccc(-c2ccc(Cn3ccnc3)cn2)s1 | 2.6 |  | 30 |  |  | 
24 | c1ccc2c(-c3ccc(Cn4ccnc4)cn3)cncc2c1 | 10 |  |  |  |  | 
25 | c1cc(-c2ccc(Cn3ccnc3)cn2)ccn1 | 3.5 |  |  |  |  | 
26 | c1cncc(-c2ccc(Cn3ccnc3)cn2)c1 | 8 |  |  |  |  | 
27 | Nc1ccccc1-c1ccc(Cn2ccnc2)cn1 | 21 | < 10 | < 10 |  |  | 
28 | c1coc(-c2cc(Cn3ccnc3)cnc2-c2ccco2)c1 | 29 |  |  |  |  | 
29 | COc1ccc(-c2ccc(Cn3ccnc3)cn2)cc1OC |  | < 10 | < 10 | > 1 |  | > 1
30 | Fc1cccc(-c2ccc(Cn3ccnc3)cn2)c1 |  | < 10 | < 10 | > 1 |  | 
31 | Brc1ncccc1Cn1ccnc1 | 15 | < 10 | < 10 |  |  | 
32 | Oc1ccc(-c2ccc(Cn3ccnc3)cn2)cc1F | 14 |  |  |  |  | 
33 | Fc1ccccc1-c1ccc(Cn2ccnc2)cn1 | 24 | < 10 | < 10 |  |  | 
34 | N#Cc1cccc(-c2ccc(Cn3ccnc3)cn2)c1 |  |  |  | > 1 |  | 
35 | c1ccc2sc(-c3ccc(Cn4ccnc4)cn3)cc2c1 | 1 |  |  |  |  | 
36 | c1ccc2c(-c3ccc(Cn4ccnc4)cn3)csc2c1 | 29 | < 10 | < 10 |  |  | 
37 | c1ccc(-c2ccc(Cn3ccnc3)cn2)cc1 | 18 |  |  |  |  | 
38 | c1csc(-c2ccc(Cn3ccnc3)cn2)c1 | 17 | < 10 | < 10 |  |  | 
39 | COc1ccccc1-c1ccc(Cn2ccnc2)cn1 | 26 | < 10 | < 10 |  |  | 
40 | O=Cc1ccc(-c2ccc(Cn3ccnc3)cn2)s1 | 16 | < 10 | 19 |  |  | 
41 | Clc1ncc(Cn2ccnc2)cc1Br | 3.4 |  |  |  |  | 
42 | N#Cc1ccc(-c2ccc(Cn3ccnc3)cn2)cc1 |  |  |  | > 1 |  | 
43 | c1csc(-c2ncccc2Cn2ccnc2)c1 | 16 | < 10 | < 10 |  |  | 
